Assay results from ChEMBL document CHEMBL1147085, “Metabolism and pharmacokinetics of a novel Src kinase inhibitor TG100435 ([7-(2,6-dichloro-phenyl)-5-methyl-benzo[1,2,4]triazin-3-yl]-[4-(2-pyrrolidin-1-yl-ethoxy)-phenyl]-amine) and its active N-oxide metabolite TG100855 …” (Drug Metab Dispos, 2007).

Experiments:
[1] = Half life in Beagle dog at 5 mg/kg, iv; format: ADME, organism-based, Canis lupus familiaris; set-up: dose 5 mg/kg, route intravenous; conditions: in vivo
[2] = AUC (0 to infinity) in Beagle dog at 25 mg/kg, po; format: ADME, organism-based, Canis lupus familiaris; set-up: time infinity, dose 25 mg/kg, route oral; conditions: plasma
[3] = Volume of distribution in Beagle dog at 5 mg/kg, iv; format: ADME, organism-based, Canis lupus familiaris; set-up: dose 5 mg/kg, route intravenous; conditions: in vivo
[4] = AUC (0 to infinity) in Sprague-Dawley rat at 30 mg/kg, po; format: ADME, organism-based; set-up: time infinity, dose 30 mg/kg, route oral; conditions: plasma
[5] = AUC (0 to infinity) in BALB/c mouse at 40 mg/kg, po; format: ADME, organism-based; set-up: time infinity, dose 40 mg/kg, route oral; conditions: plasma
Summary of the method: (§1)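 Male BALB/c mice (~25 g); fasted overnight for single p.o. dosing, not fasted for i.v. or i.p. dosing. Composite blood sampling, n=3 per time point: 5, 15, 30 min, 1, 3, 6, 24, 48 hr after i.v. dose; 0.5, 1, 3, 5, 8, 24, 30, 48 hr after p.o. or i.p. dose. Heparinized plasma, both parent and N-oxide measured by LC/MS/MS (MRM 494.2/98.1 and 510.2/98.1); non-compartmental analysis, AUC by linear trapezoidal rule.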

[6] = AUC (0 to last) in Beagle dog at 25 mg/kg, po; format: ADME, organism-based, Canis lupus familiaris; set-up: dose 25 mg/kg, route oral, time 0 - last; conditions: plasma
[7] = Bioavailability in Sprague-Dawley rat at 25 mg/kg, po; format: ADME, organism-based; conditions: in vivo
[8] = Half life in BALB/c mouse at 5 mg/kg, iv; format: ADME, organism-based; set-up: dose 5 mg/kg, route intravenous; conditions: in vivo; summary of the method: as §1
[9] = Clearance in BALB/c mouse at 5 mg/kg, iv; format: ADME, organism-based; set-up: dose 5 mg/kg, route intravenous; conditions: in vivo; summary of the method: as §1
[10] = AUC (0 to infinity) in Beagle dog at 5 mg/kg, iv; format: ADME, organism-based, Canis lupus familiaris; set-up: time infinity, dose 5 mg/kg, route intravenous; conditions: plasma
[11] = Cmax in Beagle dog at 25 mg/kg, po; format: ADME, organism-based, Canis lupus familiaris; set-up: dose 25 mg/kg, route oral; conditions: in vivo
[12] = Tmax in Sprague-Dawley rat at 25 mg/kg, po; format: ADME, organism-based; set-up: dose 25 mg/kg, route oral; conditions: in vivo
[13] = Cmax in BALB/c mouse at 25 mg/kg, po; format: ADME, organism-based; set-up: dose 25 mg/kg, route oral; conditions: in vivo; summary of the method: as §1
[14] = Drug level in Beagle dog plasma at 5 mg/kg, iv; format: ADME, organism-based, Canis lupus familiaris; set-up: dose 5 mg/kg, route intravenous
[15] = AUC (0 to last) in BALB/c mouse at 25 mg/kg, po; format: ADME, organism-based; set-up: time 0 - last, dose 25 mg/kg, route oral; conditions: plasma; summary of the method: as §1
[16] = Volume of distribution in BALB/c mouse at 5 mg/kg, iv; format: ADME, organism-based; set-up: dose 5 mg/kg, route intravenous; conditions: in vivo
[17] = Clearance in Sprague-Dawley rat at 5 mg/kg, iv; format: ADME, organism-based; set-up: dose 5 mg/kg, route intravenous; conditions: in vivo
[18] = AUC (0 to infinity) in BALB/c mouse at 5 mg/kg, iv; format: ADME, organism-based; set-up: time infinity, dose 5 mg/kg, route intravenous; conditions: plasma; summary of the method: as §1
[19] = AUC (0 to infinity) in BALB/c mouse at 25 mg/kg, po; format: ADME, organism-based; set-up: time infinity, dose 25 mg/kg, route oral; conditions: plasma; summary of the method: as §1
[20] = Drug level in BALB/c mouse plasma at 5 mg/kg, iv; format: ADME, organism-based; set-up: dose 5 mg/kg, route intravenous; summary of the method: as §1
Canis familiaris = test: Bioavailability in Beagle dog assessed as AUC of ([7-(2,6-Dichloro-phenyl)-5-methyl-benzo[1,2,4]triazin-3-yl]-{4-[2-(1-pyrrolidin-1-yl-ethoxy)-phenyl]-amine) at 25 mg/kg, po; format: ADME, organism-based, Canis lupus familiaris; conditions: in vivo
[21] = Half life in Sprague-Dawley rat at 5 mg/kg, iv; format: ADME, organism-based; set-up: dose 5 mg/kg, route intravenous; conditions: in vivo
[22] = Volume of distribution in Sprague-Dawley rat at 5 mg/kg, iv; format: ADME, organism-based; set-up: dose 5 mg/kg, route intravenous; conditions: in vivo
[23] = Clearance in Beagle dog at 5 mg/kg, iv; format: ADME, organism-based, Canis lupus familiaris; set-up: dose 5 mg/kg, route intravenous; conditions: in vivo
[24] = AUC (0 to infinity) in Sprague-Dawley rat at 5 mg/kg, iv; format: ADME, organism-based; set-up: time infinity, dose 5 mg/kg, route intravenous; conditions: plasma
[25] = AUC (0 to last) in Sprague-Dawley rat at 25 mg/kg, po; format: ADME, organism-based; set-up: time 0 - last, dose 25 mg/kg, route oral; conditions: plasma
[26] = Drug level in Sprague-Dawley rat plasma at 5 mg/kg, iv; format: ADME, organism-based; set-up: dose 5 mg/kg, route intravenous
[27] = AUC (0 to infinity) in Sprague-Dawley rat at 25 mg/kg, po; format: ADME, organism-based; set-up: time infinity, dose 25 mg/kg, route oral; conditions: plasma
[28] = Bioavailability in Beagle dog at 25 mg/kg, po; format: ADME, organism-based, Canis lupus familiaris; conditions: in vivo

- half-life [1]: 15.1 h
- AUC(0-inf) [2]: 3110 ng·h/mL
- Vd [3]: 18.7 L/kg
- AUC(0-inf) [4]: 8120 ng·h/mL
- AUC(0-inf) [5]: 35100 ng·h/mL
- AUC(0-t) [6]: 2540 ng·h/mL
- bioavailability [7]: 23%
- half-life [8]: 5.4 h
- clearance [9]: 20.1 mL/min/kg
- AUC(0-inf) [10]: 5800 ng·h/mL
- Cmax [11]: 102 ng/mL
- Tmax [12]: 8 h
- Cmax [13]: 618 ng/mL
- C0 [14]: 1660 ng/mL
- AUC(0-t) [15]: 15000 ng·h/mL
- Vd [16]: 9.4 L/kg
- clearance [17]: 12.7 mL/min/kg
- AUC(0-inf) [18]: 4140 ng·h/mL
- AUC(0-inf) [19]: 15300 ng·h/mL
- C0 [20]: 873 ng/mL
- AUC (Canis familiaris): 6470 ng·h/mL
- half-life [21]: 8.9 h
- Vd [22]: 9.4 L/kg
- clearance [23]: 14.5 mL/min/kg
- AUC(0-inf) [24]: 7030 ng·h/mL
- AUC(0-t) [25]: 7980 ng·h/mL
- C0 [26]: 1650 ng/mL
- AUC(0-inf) [27]: 8010 ng·h/mL
- bioavailability [28]: 10.7%
SMILES: Cc1cc(-c2c(Cl)cccc2Cl)cc2nnc(Nc3ccc(OCCN4CCCC4)cc3)nc12
